Experimental data published in paper PMC8643159 (Drug Design, Development and Therapy, 2021).
Read-outs that look alike come from different tables or passages of the source.

Columns and labels:
[1] = system: CYP2C8; details: cited from earlier work
[2] = cited from earlier work
[3] = Stability of ripretinib in beagle dog plasma under four conditions; type: in vitro ADME; details: room temperature, autosampler, freeze-thaw, frozen storage; 2.5, 100, 750 ng/mL
Outline: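 Dog plasma spiked with test compound at 2.5, 100 and 750 ng/mL, six replicates per level. Stability checked at room temperature, in frozen storage, through freeze-thaw, and as processed extracts in the autosampler. Samples taken with avapritinib IS through 1 mol/L NaOH and ethyl acetate extraction, dried under nitrogen, reconstituted in mobile phase; quantified by UPLC-MS/MS (C18, 0.1% formic acid/acetonitrile gradient).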

[4] = type: in vivo; details: beagle dogs
[5] = system: CYP3A4; details: cited from earlier work
[6] = oral administration of 150 mg of ripretinib
[7] = single dose of ripretinib 150 mg, patients
[8] = combined with itraconazole vs ripretinib alone
[9] = combined with voriconazole vs ripretinib alone

For `CCn1c(=O)c(-c2cc(NC(=O)Nc3ccccc3)c(F)cc2Br)cc2cnc(N)cc21` [DP-5439], the “inhibition of CYP2C8” value [1] is given as “could inhibit”.

For `CCn1c(=O)c(-c2cc(NC(=O)Nc3ccccc3)c(F)cc2Br)cc2cnc(NC)cc21` [Ripretinib], the “median time to reach Cmax” value [2, 6] is given as 4 h, the “time to reach a steady state” value [2, 6] is given as 14 days and the “mean AUC0-12h” value [2, 7] is given as 3773 ng·h/mL. For the same molecule, the “mean AUC0-24h” value [2, 7] was 6634 ng·h/mL, the “mean Cmax” value [2, 7] was 502 ng/mL and the “inhibition of CYP2C8” value [1] was “could inhibit”. For the same molecule, the “stability in plasma under four conditions” value [3] was “good stability”, the “increase of AUC0→t of ripretinib” value [4, 8] was 36.35% and the “increase of Cmax of ripretinib” value [4, 8] was 38.35%. For the same molecule, the “increase of AUC0→t of ripretinib” value [4, 9] was 25.52% and the “increase of Cmax of ripretinib” value [4, 9] was 27.44%.

For `CCC(C)n1ncn(-c2ccc(N3CCN(c4ccc(OCC5COC(Cn6cncn6)(c6ccc(Cl)cc6Cl)O5)cc4)CC3)cc2)c1=O` (centres unmarked) [Itraconazole], the “inhibition of CYP3A4” value [5] is given as “strong inhibitor”.

In the case of `C[C@@H](c1ncncc1F)[C@](O)(Cn1cncn1)c1ccc(F)cc1F` [voriconazole], the “inhibition of CYP3A4” value [5] is listed as “moderate inhibitor”.
